# Source: PubChem (several laboratories)
# Compounds with a hit are over-represented: about 2.5% of the library has one in this group of screens.
# NR2E3 ag-1: inhibitors of NR2E3-RetCOR corepressor binding, primary screen, NR2E3 agonist project, biochemical, TR-FRET, GST-NR2E3, biotin-RetCOR; 1536-well; inhibition of corepressor binding, % at 4.78 µM; 0.12% of 320,000 active; AID 2300, 2010;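 active means percent inhibition above the cutoff of mean plus 3 SD of all tested compounds, set per screening campaign, cut at about 20% in these data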;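 further: 0% = DMSO wells and 100% = biotin wells as full block of FRET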
#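 System: GST-NR2E3 and biotin-RetCOR proteins; probe or stimulus: 7 nM biotin-RetCOR; doses: compound at 4.8 µM, single dose; schedule: Compound–protein incubation for 5 h at 4 °C; detection: time-resolved FRET; read-out: percent inhibition; controls: biotin wells as high control, 0.6% DMSO wells as low control; format: 1536-well plates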
# JMJD2C inh: inhibitors of GASC-1 histone demethylase, primary screen, biochemical, fluorescence, DELFIA europium; Lysine-specific demethylase 4C (Homo sapiens), Q9H3R0; GST-JMJD2C(1-420) H3K9me3 demethylation; inhibition, % at 2.35 µM; 0.069% of 330,000 active; AID 2099, 2009;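 active means more than half of a compound's replicate wells show inhibition beyond 50%, single wells judged on their own value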;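 further: signal counts dimethyl H3K9 product captured on neutravidin plate; 0% = median of DMSO wells and 100% = 0.3 times that DMSO median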
# Target sequence (Q9H3R0 1-420 limits assumed): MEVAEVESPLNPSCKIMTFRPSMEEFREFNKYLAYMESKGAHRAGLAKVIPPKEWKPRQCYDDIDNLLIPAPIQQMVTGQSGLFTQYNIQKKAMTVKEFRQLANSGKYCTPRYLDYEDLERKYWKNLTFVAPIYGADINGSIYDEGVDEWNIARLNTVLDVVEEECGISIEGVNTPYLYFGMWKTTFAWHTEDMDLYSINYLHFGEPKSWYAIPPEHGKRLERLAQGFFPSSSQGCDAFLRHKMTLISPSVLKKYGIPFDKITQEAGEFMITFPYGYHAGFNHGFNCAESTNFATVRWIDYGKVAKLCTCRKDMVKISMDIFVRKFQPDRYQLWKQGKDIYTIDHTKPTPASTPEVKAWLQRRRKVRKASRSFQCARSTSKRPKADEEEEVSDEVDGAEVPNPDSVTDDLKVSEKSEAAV
# ADAM17 inh: ADAM17 inhibitors, primary screen, biochemical, QFRET; Disintegrin and metalloproteinase domain-containing protein 17 (Homo sapiens), P78536; recombinant ADAM17, EDANS/DABCYL FRET peptide cleavage; inhibition, % at 6.95 µM; 0.83% of 370,000 active; AID 720648, 2013;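 active means inhibition above the mean of compounds lying between control limits plus 3 SD, set per campaign, cut at about 8.5% in these data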;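 further: 0% = DMSO-only wells as the low control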
# ADAM10 inh: human ADAM10 inhibitors, primary screen, biochemical, QFRET, HTS | 0.62% of 370,000 active | recombinant ADAM10, EDANS/DABCYL FRET peptide cleavage, 3 h | inhibition, % at 7 µM | Disintegrin and metalloproteinase domain-containing protein 10 (Homo sapiens), O14672 | AID 720582, 2013;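 active means inhibition above a per-campaign cutoff equal to the mean of compounds falling between control-based bounds plus 3 SD, cut at about 20% in these data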;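 further: 0% = DMSO wells while the 100% control is not disclosed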
# KLK7 zymogen act: proKLK7 zymogen activators, primary screen, biochemical, fluorescence intensity. 0.9% of 370,000 active. purified proKLK7, EDANS-DABCYL substrate fluorescence; 100% is mature enzyme control, 0% vehicle. activation, % at 7 µM. Kallikrein-7 (Homo sapiens), P49862;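 active means activation above the mean of all tested compounds plus 3 SD, computed per campaign excluding outliers beyond control limits, cut at about 13% in these data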
# NR2E3 ag-2: NR2E3 agonists in two-hybrid cells, primary screen, cell-based, luminescence, CHO-S, Gal4-NCOR/VP16-NR2E3. Photoreceptor-specific nuclear receptor (Homo sapiens), Q9Y5X4. AID 602229, 2012. luciferase. 0.35% of 360,000 active. inhibition of corepressor binding, % at 3.98 µM;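 active means inhibition above the mean of all tested compounds plus 3 SD, cut at about 70% in these data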;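 further: 0% = DMSO with NR2E3 transfected cells and 100% = cells lacking NR2E3 construct; higher means lower luciferase signal from less NR2E3 corepressor binding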
# ADAM10 counter: ADAM10 inhibitors, counter-screen for ADAM17 exosite inhibitor project, biochemical, FRET, human ADAM10. AID 743256, 2014. shares compounds with ADAM17 inh. 47% of 2,900 active. recombinant ADAM10, EDANS/DABCYL FRET peptide cleavage, 3 h. inhibition, % at 6.95 µM;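 active means mean inhibition over the triplicate runs exceeds the activity threshold set in the earlier primary screen, cut at about 20% in these data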;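 further: 0% = DMSO wells and 100% = marimastat wells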
# ADAM17 confirm: ADAM17 inhibitors, hit retest, confirmation, biochemical, QFRET peptide cleavage; 65% of 2,900 active; AID 743257, 2014; recombinant ADAM17, EDANS/DABCYL QFRET peptide cleavage; inhibition, % at 6.95 µM; shares compounds with ADAM17 inh;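 active means mean inhibition across replicates above the hit cutoff set in the primary screen, cut at about 8.5% in these data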;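 further: 0% = DMSO wells and 100% = marimastat wells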
# An asterisk follows results filed as active; . = no result given.
SMILES,NR2E3 ag-1,JMJD2C inh,ADAM17 inh,ADAM10 inh,KLK7 zymogen act,NR2E3 ag-2,ADAM10 counter,ADAM17 confirm
COc1ccc(-c2ccc(CN3C(C(C)C)C(=O)N(Cc4cn(Cc5ccco5)nn4)CCS3(=O)=O)cc2)cc1OC (stereo not drawn),.,.,10*,11,0,-44,16,14*
O=C(Cn1c(-c2ccccc2)noc1=O)Nc1ccc(N2CCCCCC2)cc1,1,-12,11*,17,0,6,24*,17*
O=C(N/N=C/c1cccnc1)C1CCCN(S(=O)(=O)c2ccccc2)C1 (stereo not drawn),0,4,9.2*,6,0,-7,8,7
CCCNC(=O)C1(C)CCN(C(=O)c2cccc(C(F)(F)F)c2)C1 (stereo not drawn),.,.,-4,-11,0,-16,.,.
CC(=O)NC(=S)Nc1ccc(NC(=S)NC(=O)c2cccs2)cc1,1,-2,-3,3,0,-31,.,.
Cc1ccc(S(=O)(=O)N2CCC(C(=O)Nc3ccc(S(=O)(=O)N4CCCC4)cc3)CC2)cc1,3,-12,13*,-1,1,34,21*,11*
COc1ccc(-n2c(=S)[nH]c3cc(C(=O)Nc4ccccc4OC)ccc3c2=O)c(OC)c1,4,1,9.0*,17,0,-19,28*,12*
CCSc1nsc(NC(=O)Nc2cccc(OC)c2)n1,-2,0,11*,10,0,-91,15,14*
COc1cccc(/C=N/NC(=O)CN(CCc2ccccc2)S(=O)(=O)c2ccc(NC(C)=O)cc2)c1,-2,0,11*,4,0,6,24*,14*
CC(C)(C)Cc1c(-c2ccc(F)cc2)nc2ccc(Cl)cn12,.,.,4,0,0,-5,.,.
O=C(Nc1nc(-c2ccccc2)cs1)C1COc2ccccc2O1 (stereo not drawn),-2,-1,14*,12,0,-26,44*,14*
Cc1ccc(-c2noc(CCCC(=O)NCC3CCCO3)n2)cc1 (stereo not drawn),0,6,0,0,-1,-4,.,.
CCCC#Cc1ccc2c(c1)O[C@H](CN(C)S(=O)(=O)c1cccc(OC)c1)[C@H](C)CN([C@H](C)CO)S2(=O)=O,.,.,9.6*,12,1,-28,25*,13*
CCOC(=O)N1CCC(NC(=O)c2cc(S(=O)(=O)NCCc3ccccc3)ccc2F)CC1,-1,-2,3,-6,0,-12,.,.
O=C(NC(CSCc1ccccc1)C(=O)N/N=C/c1ccc(O)cc1O)c1ccc([N+](=O)[O-])cc1 (stereo not drawn),-3,15,14*,11,-2,-18,19,17*
O=C1[C@H]2[C@@H](c3ccccc3)N[C@]3(CCCN(Cc4ccc(C(F)(F)F)cc4)C3=O)[C@H]2C(=O)N1Cc1ccccc1,.,.,8,7,-1,-7,.,.
Cc1ccccc1NC(=O)CN1CCN(c2nc(-c3ccccc3)cs2)CC1,.,.,4,6,1,.,.,.
Nc1nc(=S)c2ncn([C@@H]3O[C@H](CO)[C@@H](O)[C@H]3O)c2[nH]1,-2,.,-4,-5,1,27,.,.
CCc1ccc(N2CC(C)Cn3c2nc2c3c(=O)n(CCN3CCOCC3)c(=O)n2C)cc1 (stereo not drawn),2,-20,9.1*,-1,0,14,-5,1
